# Measured values: ChEMBL document CHEMBL4706746, “Structural and in Vitro Functional Characterization of a Menthyl TRPM8 Antagonist Indicates Species-Dependent Regulation” (ACS Med Chem Lett, 2021)
# Experiments:
# Assay type in all cases: cell-based
# [1] = molecular target: Transient receptor potential cation channel subfamily A member 1 (Homo sapiens) (UniProt O75762); experiment: Antagonist activity at recombinant human TRPA1 stably expressed in HEK293 cells assessed as inhibition of AITC-induced calcium flux at 66.7 uM preincubated for 5 mins followed by AITC addition and measured after 180 secs by Fluo-8 Calcium dye based fluorescence assay relative to control; conditions: time 8.0 min
# Procedure, shortened: (§1)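 Ca2+ flux assay in HEK293 cells stably expressing human TRPA1 or TRPV1. Test compound was given at 66.7–333 μM, then cells were challenged with agonist at its EC80: AITC 10 μM for TRPA1, capsaicin 0.1 μM for TRPV1. % inhibition is normalized to the EC80 agonist response. n = 3.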
# [2] = molecular target: Transient receptor potential cation channel subfamily V member 1 (Homo sapiens) (UniProt Q8NER1); experiment: Agonist activity at recombinant human TRPV1 stably expressed in HEK293 cells at 66.7 uM measured after 180 secs by Fluo-8 Calcium dye based fluorescence assay relative to control; conditions: time 180.0 sec
# Procedure, shortened: (§2)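 Ca2+ flux assay in HEK293 cells stably expressing human TRPA1 or TRPV1. Test concentrations were 66.7–333 μM, applied alone. Response is expressed as % activation, normalized to the Emax agonist concentration: AITC 300 μM for TRPA1, capsaicin 3 μM for TRPV1. n = 3.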
# [3] = molecular target: T1, Transient receptor potential cation channel subfamily M member 8 (Homo sapiens, UniProt Q7Z2W7); experiment: Antagonist activity at recombinant human TRPM8 stably expressed in HEK293 cells assessed as inhibition of icilin-induced intracellular calcium level by Fluo-4NW probe based fluorescence assay
# Procedure, shortened: (§3)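 Fluo-4 NW calcium imaging in HEK293 cells expressing human or rat TRPM8. Agonist was 500 nM icilin or 100 μM menthol, with test compound at 0.1–10 μM. IC50 was taken from concentration–response curves. Mean ± SEM, n = 3, N = 3.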
# Target sequence in this assay (Q7Z2W7 whole entry): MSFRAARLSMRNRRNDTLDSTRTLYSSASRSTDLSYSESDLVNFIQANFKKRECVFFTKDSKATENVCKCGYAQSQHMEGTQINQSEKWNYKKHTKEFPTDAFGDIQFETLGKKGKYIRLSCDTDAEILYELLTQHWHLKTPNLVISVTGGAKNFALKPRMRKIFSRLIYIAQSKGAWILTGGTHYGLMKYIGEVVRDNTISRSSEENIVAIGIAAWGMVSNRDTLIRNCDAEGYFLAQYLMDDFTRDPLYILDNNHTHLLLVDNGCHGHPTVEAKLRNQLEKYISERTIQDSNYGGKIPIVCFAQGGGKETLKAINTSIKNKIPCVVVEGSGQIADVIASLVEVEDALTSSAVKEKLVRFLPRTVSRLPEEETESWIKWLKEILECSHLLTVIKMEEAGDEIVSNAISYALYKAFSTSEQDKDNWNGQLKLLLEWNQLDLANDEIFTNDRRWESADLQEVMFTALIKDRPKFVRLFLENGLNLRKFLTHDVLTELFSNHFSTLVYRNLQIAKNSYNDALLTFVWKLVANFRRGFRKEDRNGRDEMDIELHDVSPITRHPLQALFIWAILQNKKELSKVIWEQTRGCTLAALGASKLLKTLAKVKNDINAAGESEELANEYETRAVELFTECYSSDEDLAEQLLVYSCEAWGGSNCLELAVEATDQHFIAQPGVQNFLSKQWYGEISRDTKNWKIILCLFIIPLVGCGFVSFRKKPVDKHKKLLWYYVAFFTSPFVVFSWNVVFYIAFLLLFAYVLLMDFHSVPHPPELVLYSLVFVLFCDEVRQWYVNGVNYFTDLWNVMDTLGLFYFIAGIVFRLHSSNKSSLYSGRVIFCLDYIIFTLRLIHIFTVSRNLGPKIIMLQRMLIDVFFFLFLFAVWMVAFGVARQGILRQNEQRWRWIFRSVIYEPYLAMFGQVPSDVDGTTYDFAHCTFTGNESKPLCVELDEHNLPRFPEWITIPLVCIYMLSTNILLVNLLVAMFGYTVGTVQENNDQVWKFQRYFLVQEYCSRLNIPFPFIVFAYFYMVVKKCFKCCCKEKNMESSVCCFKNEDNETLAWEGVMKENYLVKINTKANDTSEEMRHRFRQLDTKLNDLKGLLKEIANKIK
# [4] = molecular target: Transient receptor potential cation channel subfamily A member 1 (Homo sapiens) (UniProt O75762); experiment: Agonist activity at recombinant human TRPA1 stably expressed in HEK293 cells at 133 uM measured after 180 secs by Fluo-8 Calcium dye based fluorescence assay relative to control; conditions: time 180.0 sec; procedure, shortened: as §2
# [5] = molecular target: Transient receptor potential cation channel subfamily V member 1 (Homo sapiens) (UniProt Q8NER1); experiment: Agonist activity at recombinant human TRPV1 stably expressed in HEK293 cells at 333 uM measured after 180 secs by Fluo-8 Calcium dye based fluorescence assay relative to control; conditions: time 180.0 sec; procedure, shortened: as §2
# [6] = molecular target: Transient receptor potential cation channel subfamily V member 1 (Homo sapiens) (UniProt Q8NER1); experiment: Antagonist activity at recombinant human TRPV1 stably expressed in HEK293 cells assessed as inhibition of capsaicin-induced calcium flux at 133 uM preincubated for 5 mins followed by capsaicin addition and measured after 180 secs by Fluo-8 Calcium dye based fluorescence assay relative to control; conditions: time 8.0 min; procedure, shortened: as §1
# [7] = molecular target: Transient receptor potential cation channel subfamily A member 1 (Homo sapiens) (UniProt O75762); experiment: Agonist activity at recombinant human TRPA1 stably expressed in HEK293 cells at 200 uM measured after 180 secs by Fluo-8 Calcium dye based fluorescence assay relative to control; conditions: time 180.0 sec; procedure, shortened: as §2
# [8] = molecular target: Transient receptor potential cation channel subfamily V member 1 (Homo sapiens) (UniProt Q8NER1); experiment: Agonist activity at recombinant human TRPV1 stably expressed in HEK293 cells at 133 uM measured after 180 secs by Fluo-8 Calcium dye based fluorescence assay relative to control; conditions: time 180.0 sec; procedure, shortened: as §2
# [9] = molecular target: T1, Transient receptor potential cation channel subfamily M member 8; experiment: Antagonist activity at recombinant human TRPM8 transiently expressed in HEK293 cells assessed as inhibition of menthol-induced calcium flux by whole-cell patch-clamp electrophysiological method
# Procedure, shortened: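 Whole-cell patch clamp of HEK293 cells transiently transfected with human TRPM8. Currents were evoked by 500 μM menthol and recorded at +80 mV. Test compound was applied at 1 nM–0.1 mM. Currents were normalized and fitted for IC50. n = 3 cells, SEM.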
# Target sequence in this assay (Q7Z2W7 whole entry): as above
# [10] = molecular target: Transient receptor potential cation channel subfamily A member 1 (Homo sapiens) (UniProt O75762); experiment: Antagonist activity at recombinant human TRPA1 stably expressed in HEK293 cells assessed as inhibition of AITC-induced calcium flux at 200 uM preincubated for 5 mins followed by AITC addition and measured after 180 secs by Fluo-8 Calcium dye based fluorescence assay relative to control; conditions: time 8.0 min; procedure, shortened: as §1
# [11] = molecular target: Transient receptor potential cation channel subfamily A member 1 (Homo sapiens) (UniProt O75762); experiment: Agonist activity at recombinant human TRPA1 stably expressed in HEK293 cells at 333 uM measured after 180 secs by Fluo-8 Calcium dye based fluorescence assay relative to control; conditions: time 180.0 sec; procedure, shortened: as §2
# [12] = molecular target: T2, Transient receptor potential cation channel subfamily M member 8 (Rattus norvegicus, UniProt Q8R455); experiment: Antagonist activity at recombinant rat TRPM8 stably expressed in HEK293 cells assessed as inhibition of menthol-induced intracellular calcium level by Fluo-4NW probe based fluorescence assay; procedure, shortened: as §3
# [13] = organism: Homo sapiens; experiment: Selectivity ratio of IC50 for antagonist activity at human TRPV1 stably expressed in HEK293 cells to IC50 for antagonist activity at recombinant human TRPM8 stably expressed in HEK293 cells
# [14] = molecular target: Transient receptor potential cation channel subfamily A member 1 (Homo sapiens) (UniProt O75762); experiment: Agonist activity at recombinant human TRPA1 stably expressed in HEK293 cells at 267 uM measured after 180 secs by Fluo-8 Calcium dye based fluorescence assay relative to control; conditions: time 180.0 sec; procedure, shortened: as §2
# [15] = molecular target: Transient receptor potential cation channel subfamily V member 1 (Homo sapiens) (UniProt Q8NER1); experiment: Antagonist activity at recombinant human TRPV1 stably expressed in HEK293 cells assessed as inhibition of capsaicin-induced calcium flux at 200 uM preincubated for 5 mins followed by capsaicin addition and measured after 180 secs by Fluo-8 Calcium dye based fluorescence assay relative to control; conditions: time 8.0 min; procedure, shortened: as §1
# [16] = molecular target: Transient receptor potential cation channel subfamily V member 1 (Homo sapiens) (UniProt Q8NER1); experiment: Antagonist activity at recombinant human TRPV1 stably expressed in HEK293 cells assessed as inhibition of capsaicin-induced calcium flux at 66.7 uM preincubated for 5 mins followed by capsaicin addition and measured after 180 secs by Fluo-8 Calcium dye based fluorescence assay relative to control; conditions: time 8.0 min; procedure, shortened: as §1
# [17] = molecular target: Transient receptor potential cation channel subfamily V member 1 (Homo sapiens) (UniProt Q8NER1); experiment: Agonist activity at recombinant human TRPV1 stably expressed in HEK293 cells at 267 uM measured after 180 secs by Fluo-8 Calcium dye based fluorescence assay relative to control; conditions: time 180.0 sec; procedure, shortened: as §2
# [18] = molecular target: T2, Transient receptor potential cation channel subfamily M member 8; experiment: Antagonist activity at recombinant rat TRPM8 stably expressed in HEK293 cells assessed as inhibition of icilin-induced intracellular calcium level by Fluo-4NW probe based fluorescence assay; procedure, shortened: as §3
# [19] = molecular target: Transient receptor potential cation channel subfamily V member 1 (Homo sapiens) (UniProt Q8NER1); experiment: Antagonist activity at recombinant human TRPV1 stably expressed in HEK293 cells assessed as inhibition of capsaicin-induced calcium flux at 267 uM preincubated for 5 mins followed by capsaicin addition and measured after 180 secs by Fluo-8 Calcium dye based fluorescence assay relative to control; conditions: time 8.0 min; procedure, shortened: as §1
# [20] = molecular target: Transient receptor potential cation channel subfamily A member 1 (Homo sapiens) (UniProt O75762); experiment: Agonist activity at recombinant human TRPA1 stably expressed in HEK293 cells at 66.7 uM measured after 180 secs by Fluo-8 Calcium dye based fluorescence assay relative to control; conditions: time 180.0 sec; procedure, shortened: as §2
# [21] = molecular target: Transient receptor potential cation channel subfamily A member 1 (Homo sapiens) (UniProt O75762); experiment: Antagonist activity at recombinant human TRPA1 stably expressed in HEK293 cells assessed as inhibition of AITC-induced calcium flux at 267 uM preincubated for 5 mins followed by AITC addition and measured after 180 secs by Fluo-8 Calcium dye based fluorescence assay relative to control; conditions: time 8.0 min; procedure, shortened: as §1
# [22] = molecular target: Transient receptor potential cation channel subfamily V member 1 (Homo sapiens) (UniProt Q8NER1); experiment: Agonist activity at recombinant human TRPV1 stably expressed in HEK293 cells at 200 uM measured after 180 secs by Fluo-8 Calcium dye based fluorescence assay relative to control; conditions: time 180.0 sec; procedure, shortened: as §2
# [23] = molecular target: T1, Transient receptor potential cation channel subfamily M member 8; experiment: Antagonist activity at recombinant human TRPM8 stably expressed in HEK293 cells assessed as inhibition of menthol-induced intracellular calcium level by Fluo-4NW probe based fluorescence assay; procedure, shortened: as §3
# Target sequence in this assay (Q7Z2W7 whole entry): as above
# [24] = molecular target: Transient receptor potential cation channel subfamily A member 1 (Homo sapiens) (UniProt O75762); experiment: Antagonist activity at recombinant human TRPA1 stably expressed in HEK293 cells assessed as inhibition of AITC-induced calcium flux at 333 uM preincubated for 5 mins followed by AITC addition and measured after 180 secs by Fluo-8 Calcium dye based fluorescence assay relative to control; conditions: time 8.0 min; procedure, shortened: as §1
# [25] = organism: Homo sapiens; experiment: Selectivity ratio of IC50 for antagonist activity at human TRPA1 stably expressed in HEK293 cells to IC50 for antagonist activity at recombinant human TRPM8 stably expressed in HEK293 cells
# [26] = molecular target: Transient receptor potential cation channel subfamily A member 1 (Homo sapiens) (UniProt O75762); experiment: Antagonist activity at recombinant human TRPA1 stably expressed in HEK293 cells assessed as inhibition of AITC-induced calcium flux at 133 uM preincubated for 5 mins followed by AITC addition and measured after 180 secs by Fluo-8 Calcium dye based fluorescence assay relative to control; conditions: time 8.0 min; procedure, shortened: as §1
# [27] = molecular target: Transient receptor potential cation channel subfamily V member 1 (Homo sapiens) (UniProt Q8NER1); experiment: Antagonist activity at recombinant human TRPV1 stably expressed in HEK293 cells assessed as inhibition of capsaicin-induced calcium flux at 333 uM preincubated for 5 mins followed by capsaicin addition and measured after 180 secs by Fluo-8 Calcium dye based fluorescence assay relative to control; conditions: time 8.0 min; procedure, shortened: as §1
# [28] = molecular target: T1, Transient receptor potential cation channel subfamily M member 8; experiment: Antagonist activity at TRPM8 (unknown origin) expressed in CHO cells assessed as inhibition of D-1607-induced reduction in cell viability by measuring cell viability at 10 uM by celltiter-glo ATP chemiluminescence assay relative to control; conditions: filed as antagonist
# Target sequence in this assay (Q7Z2W7 whole entry, looked up): as the sequence (Q7Z2W7 whole entry) above
# [29] = molecular target: T2, Transient receptor potential cation channel subfamily M member 8; experiment: Antagonist activity at recombinant rat TRPM8 stably expressed in HEK293 cells assessed as inhibition of icilin-induced intracellular calcium level preincubated for 5 mins followed by icilin addition by Fluo-4Am dye based fluorescence assay
# [30] = molecular target: Transient receptor potential cation channel subfamily A member 1 (Rattus norvegicus, UniProt Q6RI86); experiment: Agonist activity at recombinant rat TRPA1 stably expressed in HEK293 cells assessed as increase in intracellular calcium release by Fluo-4AM dye based fluorescence assay
# Chain of Transient receptor potential cation channel subfamily V member 1 (Homo sapiens) (Q8NER1 whole entry): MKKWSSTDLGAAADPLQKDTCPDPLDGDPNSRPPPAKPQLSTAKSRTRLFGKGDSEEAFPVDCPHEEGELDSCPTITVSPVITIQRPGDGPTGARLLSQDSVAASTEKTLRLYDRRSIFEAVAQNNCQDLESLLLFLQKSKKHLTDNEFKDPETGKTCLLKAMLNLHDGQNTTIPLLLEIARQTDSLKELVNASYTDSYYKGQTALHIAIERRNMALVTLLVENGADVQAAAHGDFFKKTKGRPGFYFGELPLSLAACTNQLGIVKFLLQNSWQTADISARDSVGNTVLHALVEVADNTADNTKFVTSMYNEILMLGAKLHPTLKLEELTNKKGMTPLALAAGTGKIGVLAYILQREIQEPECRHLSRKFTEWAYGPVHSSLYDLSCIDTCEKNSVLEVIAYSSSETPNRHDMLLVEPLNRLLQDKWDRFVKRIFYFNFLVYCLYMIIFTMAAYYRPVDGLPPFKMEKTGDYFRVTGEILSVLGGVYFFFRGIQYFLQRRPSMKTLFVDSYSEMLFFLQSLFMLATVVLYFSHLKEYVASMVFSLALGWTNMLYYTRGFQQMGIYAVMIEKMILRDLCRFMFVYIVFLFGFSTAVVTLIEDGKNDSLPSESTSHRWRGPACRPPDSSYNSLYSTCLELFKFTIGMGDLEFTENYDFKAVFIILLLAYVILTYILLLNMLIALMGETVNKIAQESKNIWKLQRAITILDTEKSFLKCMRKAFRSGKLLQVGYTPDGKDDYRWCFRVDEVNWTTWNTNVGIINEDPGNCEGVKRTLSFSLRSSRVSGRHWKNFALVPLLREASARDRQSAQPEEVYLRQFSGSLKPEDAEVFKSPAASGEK
# Chain of Transient receptor potential cation channel subfamily A member 1 (Homo sapiens) (O75762 whole entry): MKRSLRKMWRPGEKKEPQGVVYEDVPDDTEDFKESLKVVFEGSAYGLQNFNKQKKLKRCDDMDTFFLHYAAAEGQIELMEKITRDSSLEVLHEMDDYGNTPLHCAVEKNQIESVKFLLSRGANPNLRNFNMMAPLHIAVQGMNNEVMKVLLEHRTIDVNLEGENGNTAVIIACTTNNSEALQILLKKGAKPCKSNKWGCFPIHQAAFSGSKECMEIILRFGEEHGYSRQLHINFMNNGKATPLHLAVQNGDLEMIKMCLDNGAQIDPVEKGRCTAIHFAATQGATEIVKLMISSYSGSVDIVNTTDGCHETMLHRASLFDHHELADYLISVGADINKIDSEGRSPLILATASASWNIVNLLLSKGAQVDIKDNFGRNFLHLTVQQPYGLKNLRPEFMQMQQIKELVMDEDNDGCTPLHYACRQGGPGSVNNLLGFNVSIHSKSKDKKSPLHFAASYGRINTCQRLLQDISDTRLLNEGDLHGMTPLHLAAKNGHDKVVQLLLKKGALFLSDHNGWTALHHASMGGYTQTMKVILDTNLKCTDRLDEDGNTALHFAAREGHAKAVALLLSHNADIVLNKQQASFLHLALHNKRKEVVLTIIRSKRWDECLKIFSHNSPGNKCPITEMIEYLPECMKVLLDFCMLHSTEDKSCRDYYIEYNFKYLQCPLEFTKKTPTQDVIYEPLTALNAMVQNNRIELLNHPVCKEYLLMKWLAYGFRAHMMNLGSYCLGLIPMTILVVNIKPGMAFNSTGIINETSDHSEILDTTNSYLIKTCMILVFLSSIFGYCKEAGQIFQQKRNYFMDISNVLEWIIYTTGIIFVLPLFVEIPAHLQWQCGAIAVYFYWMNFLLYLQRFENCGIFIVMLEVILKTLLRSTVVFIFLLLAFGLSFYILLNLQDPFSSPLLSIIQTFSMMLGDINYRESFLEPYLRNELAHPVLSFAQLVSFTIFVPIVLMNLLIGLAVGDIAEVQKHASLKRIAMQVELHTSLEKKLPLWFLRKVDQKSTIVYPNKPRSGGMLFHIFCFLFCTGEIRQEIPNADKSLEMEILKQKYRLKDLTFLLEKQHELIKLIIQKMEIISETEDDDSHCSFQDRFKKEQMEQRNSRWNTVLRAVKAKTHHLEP
# T2 sequence (Q8R455 whole entry): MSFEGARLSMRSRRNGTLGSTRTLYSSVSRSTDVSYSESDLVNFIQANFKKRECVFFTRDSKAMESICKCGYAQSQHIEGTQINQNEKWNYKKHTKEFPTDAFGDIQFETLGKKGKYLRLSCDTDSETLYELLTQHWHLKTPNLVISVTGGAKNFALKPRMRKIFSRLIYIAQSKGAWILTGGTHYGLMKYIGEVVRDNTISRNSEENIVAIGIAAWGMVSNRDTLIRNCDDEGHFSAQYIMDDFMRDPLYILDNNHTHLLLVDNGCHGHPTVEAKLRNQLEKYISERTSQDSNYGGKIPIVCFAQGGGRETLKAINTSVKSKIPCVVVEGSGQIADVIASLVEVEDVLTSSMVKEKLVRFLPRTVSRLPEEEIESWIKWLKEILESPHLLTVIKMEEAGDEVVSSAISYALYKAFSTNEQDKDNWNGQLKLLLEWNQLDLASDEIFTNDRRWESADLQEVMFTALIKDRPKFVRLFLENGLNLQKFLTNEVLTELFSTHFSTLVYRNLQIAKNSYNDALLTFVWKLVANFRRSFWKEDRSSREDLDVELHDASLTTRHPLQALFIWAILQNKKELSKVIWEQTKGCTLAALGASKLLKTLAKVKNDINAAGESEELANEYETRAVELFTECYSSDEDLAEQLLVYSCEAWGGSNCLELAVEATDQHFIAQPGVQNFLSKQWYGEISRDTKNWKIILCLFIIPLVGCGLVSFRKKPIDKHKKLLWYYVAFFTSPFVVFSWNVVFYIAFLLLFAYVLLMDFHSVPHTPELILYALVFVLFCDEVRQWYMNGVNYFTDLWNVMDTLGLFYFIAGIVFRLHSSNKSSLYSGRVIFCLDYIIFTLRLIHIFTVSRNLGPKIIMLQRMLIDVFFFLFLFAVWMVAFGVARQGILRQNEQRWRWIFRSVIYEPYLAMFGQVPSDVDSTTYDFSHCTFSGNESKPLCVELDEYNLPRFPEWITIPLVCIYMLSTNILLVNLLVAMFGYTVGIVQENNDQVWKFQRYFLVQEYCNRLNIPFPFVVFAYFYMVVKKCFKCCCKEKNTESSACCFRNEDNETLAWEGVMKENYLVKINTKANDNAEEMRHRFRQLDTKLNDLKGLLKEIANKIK
structure (smiles),measurement,setting,value
CC(C)[C@@H]1CC[C@@H](C)C[C@H]1NC(=O)c1ccc(-c2ccccc2)cc1,inhibition,[1],18.3%
same,Activity,[2],1.3%
same,IC50,[3],1800 nM
same,Activity,[4],-0.2%
same,Activity,[5],7.9%
same,inhibition,[6],-7.44%
same,Activity,[7],0.95%
same,Activity,[8],3.6%
same,IC50,[9],700 nM
same,inhibition,[10],18.7%
same,Activity,[11],3.4%
same,IC50,[12],117 nM
same,Ratio IC50,[13],> 400
same,Activity,[14],2.1%
same,inhibition,[15],-5.89%
same,inhibition,[16],-3.6%
same,Activity,[17],4.57%
same,IC50,[18],521 nM
same,inhibition,[19],6.79%
same,Activity,[20],-0.83%
same,inhibition,[21],16.8%
same,Activity,[22],4.8%
same,IC50,[23],805 nM
same,inhibition,[24],11.9%
same,Ratio IC50,[25],> 400
same,inhibition,[26],24.9%
same,inhibition,[27],7.64%
C=C1[C@H](C)CC[C@@H](C(C)C)[C@@H]1OC(=O)c1ccccc1,IC50,[9],2000 nM
CC(C)[C@@H]1CC[C@@H](C)C[C@H]1OC(=O)N1CCc2ccccc2C1,Activity,[28],112%
C=C(C)[C@@H]1CCC(C)=C[C@H]1c1c(O)cc(CCC)cc1O [CANNABIDIVARIN],IC50,[29],900 nM
same,EC50,[30],420 nM
